In ChEMBL document CHEMBL1833953, “Design, synthesis, and evaluation of a novel dual FMS-like tyrosine kinase 3/stem cell factor receptor (FLT3/c-KIT) inhibitor for the treatment of acute myelogenous leukemia” (J Med Chem, 2011):

Key:
[1] = Half life in iv dosed rat; format: ADME, organism-based; conditions: in vivo
[2] = Clearance in iv dosed rat; format: ADME, organism-based; conditions: in vivo
[3] = target: Mast/stem cell growth factor receptor Kit (Homo sapiens, UniProt P10721); assay: Displacement of [33P]ATP from human recombinant c-KIT domain after 20 mins by scintillation counting
In short: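 Radiometric kinase assay run in 100 mM HEPES pH 7.5 with 10 mM MgCl2, 25 mM NaCl, 0.01% BSA, 1 mM DTT and 0.5 mg/mL polyE4Y. Enzyme was 5 nM c-KIT with 700 μM 33P-ATP; inhibitor was added from DMSO. The reaction was started with ATP/substrate, run 20 min, stopped with 20% TCA/4 mM ATP, filtered, washed with 5% TCA and counted by scintillation.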

MV4-11 = assay: Cytotoxicity against human MV411 cells
[4] = target: T1, Receptor-type tyrosine-protein kinase FLT3 (Homo sapiens, UniProt P36888); assay: Displacement of [33P]ATP from human recombinant FLT3 domain after 20 mins by scintillation counting
T1 sequence (P36888 whole entry): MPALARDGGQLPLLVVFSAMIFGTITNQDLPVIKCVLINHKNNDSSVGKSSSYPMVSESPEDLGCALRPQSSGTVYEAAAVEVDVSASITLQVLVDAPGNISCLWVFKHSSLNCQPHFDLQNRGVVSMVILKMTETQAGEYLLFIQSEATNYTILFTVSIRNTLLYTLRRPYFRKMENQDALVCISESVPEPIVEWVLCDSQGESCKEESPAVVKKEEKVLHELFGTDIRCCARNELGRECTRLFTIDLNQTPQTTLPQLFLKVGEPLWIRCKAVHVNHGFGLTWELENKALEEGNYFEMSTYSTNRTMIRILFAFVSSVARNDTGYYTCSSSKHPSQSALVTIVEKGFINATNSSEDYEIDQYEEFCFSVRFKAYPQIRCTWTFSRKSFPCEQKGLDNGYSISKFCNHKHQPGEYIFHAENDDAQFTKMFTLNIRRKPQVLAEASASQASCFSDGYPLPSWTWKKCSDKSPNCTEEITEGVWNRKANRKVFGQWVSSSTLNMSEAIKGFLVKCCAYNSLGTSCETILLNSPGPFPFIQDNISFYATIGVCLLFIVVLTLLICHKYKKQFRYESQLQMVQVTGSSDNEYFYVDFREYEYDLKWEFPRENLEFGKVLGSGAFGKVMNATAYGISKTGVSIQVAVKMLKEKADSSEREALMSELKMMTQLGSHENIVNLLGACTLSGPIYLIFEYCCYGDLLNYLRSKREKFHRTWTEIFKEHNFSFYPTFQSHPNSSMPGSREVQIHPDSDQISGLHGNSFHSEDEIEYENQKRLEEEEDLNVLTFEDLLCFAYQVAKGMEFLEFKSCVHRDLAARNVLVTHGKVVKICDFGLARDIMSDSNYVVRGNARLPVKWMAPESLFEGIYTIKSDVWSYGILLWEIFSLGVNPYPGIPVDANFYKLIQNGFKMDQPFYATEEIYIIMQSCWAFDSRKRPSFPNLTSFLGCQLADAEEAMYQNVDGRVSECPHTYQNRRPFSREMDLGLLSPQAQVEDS

[5] = target: T2, Interleukin-1 receptor-associated kinase 4 (Homo sapiens, UniProt Q9NWZ3); assay: Inhibition of IRAK4 by spectrophotometry
T2 sequence (Q9NWZ3 whole entry): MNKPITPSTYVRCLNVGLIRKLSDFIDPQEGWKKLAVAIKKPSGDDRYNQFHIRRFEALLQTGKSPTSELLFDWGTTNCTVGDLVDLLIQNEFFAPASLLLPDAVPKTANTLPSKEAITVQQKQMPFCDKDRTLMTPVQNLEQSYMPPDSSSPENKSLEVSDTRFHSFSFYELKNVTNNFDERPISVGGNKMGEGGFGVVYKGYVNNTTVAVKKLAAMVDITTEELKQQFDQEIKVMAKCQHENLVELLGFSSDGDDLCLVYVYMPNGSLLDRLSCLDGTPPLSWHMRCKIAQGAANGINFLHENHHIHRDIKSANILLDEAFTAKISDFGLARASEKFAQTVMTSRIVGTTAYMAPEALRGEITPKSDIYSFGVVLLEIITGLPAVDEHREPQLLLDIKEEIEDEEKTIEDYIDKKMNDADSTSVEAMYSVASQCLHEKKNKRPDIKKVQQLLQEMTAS

Aurora kinase A = target: T3, Aurora kinase A (Homo sapiens, UniProt O14965); assay: Inhibition of Aurora A by spectrophotometry
T3 sequence (O14965 whole entry): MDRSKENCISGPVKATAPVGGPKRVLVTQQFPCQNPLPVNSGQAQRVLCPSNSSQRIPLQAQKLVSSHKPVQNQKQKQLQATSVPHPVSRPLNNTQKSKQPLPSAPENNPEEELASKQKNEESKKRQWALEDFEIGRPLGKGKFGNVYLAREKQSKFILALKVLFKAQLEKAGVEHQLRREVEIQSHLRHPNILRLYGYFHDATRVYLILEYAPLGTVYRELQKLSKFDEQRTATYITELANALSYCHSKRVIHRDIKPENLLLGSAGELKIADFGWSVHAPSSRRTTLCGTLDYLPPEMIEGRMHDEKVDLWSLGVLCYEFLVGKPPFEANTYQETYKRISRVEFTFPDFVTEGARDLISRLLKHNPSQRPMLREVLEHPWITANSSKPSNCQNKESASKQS

[6] = target: Tyrosine-protein kinase JAK2 (Homo sapiens, UniProt O60674); assay: Inhibition of JAK2 by spectrophotometry
Sequence of Tyrosine-protein kinase JAK2 (O60674 whole entry): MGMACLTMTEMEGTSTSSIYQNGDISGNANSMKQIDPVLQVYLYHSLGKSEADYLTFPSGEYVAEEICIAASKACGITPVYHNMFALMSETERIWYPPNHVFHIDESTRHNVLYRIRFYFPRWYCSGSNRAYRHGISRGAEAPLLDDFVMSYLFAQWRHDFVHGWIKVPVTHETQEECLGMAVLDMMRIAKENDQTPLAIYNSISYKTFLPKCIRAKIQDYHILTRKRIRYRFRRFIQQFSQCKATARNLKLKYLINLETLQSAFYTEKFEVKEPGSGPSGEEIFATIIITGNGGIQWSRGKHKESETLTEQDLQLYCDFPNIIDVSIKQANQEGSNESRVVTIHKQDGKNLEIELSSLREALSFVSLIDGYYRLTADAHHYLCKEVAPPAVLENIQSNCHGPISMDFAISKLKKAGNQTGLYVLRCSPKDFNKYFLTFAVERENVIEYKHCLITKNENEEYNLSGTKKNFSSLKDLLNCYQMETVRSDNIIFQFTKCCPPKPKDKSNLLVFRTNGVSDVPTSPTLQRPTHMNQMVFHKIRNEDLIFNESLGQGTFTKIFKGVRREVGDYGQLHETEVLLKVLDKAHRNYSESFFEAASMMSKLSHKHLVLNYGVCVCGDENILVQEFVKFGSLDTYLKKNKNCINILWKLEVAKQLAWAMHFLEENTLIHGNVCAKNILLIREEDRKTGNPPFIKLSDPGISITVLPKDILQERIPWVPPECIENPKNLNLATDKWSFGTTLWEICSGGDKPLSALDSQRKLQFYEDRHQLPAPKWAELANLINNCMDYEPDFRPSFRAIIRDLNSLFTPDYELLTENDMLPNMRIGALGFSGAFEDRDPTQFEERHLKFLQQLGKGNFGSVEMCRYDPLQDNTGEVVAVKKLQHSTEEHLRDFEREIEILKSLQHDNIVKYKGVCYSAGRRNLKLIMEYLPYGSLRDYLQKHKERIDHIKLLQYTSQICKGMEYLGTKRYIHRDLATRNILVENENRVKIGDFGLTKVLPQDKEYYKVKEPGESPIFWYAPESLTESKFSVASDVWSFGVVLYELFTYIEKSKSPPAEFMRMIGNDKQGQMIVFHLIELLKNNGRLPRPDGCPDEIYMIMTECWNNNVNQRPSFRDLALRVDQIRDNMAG

Sequence of Mast/stem cell growth factor receptor Kit (P10721 whole entry, the tested form may be a part): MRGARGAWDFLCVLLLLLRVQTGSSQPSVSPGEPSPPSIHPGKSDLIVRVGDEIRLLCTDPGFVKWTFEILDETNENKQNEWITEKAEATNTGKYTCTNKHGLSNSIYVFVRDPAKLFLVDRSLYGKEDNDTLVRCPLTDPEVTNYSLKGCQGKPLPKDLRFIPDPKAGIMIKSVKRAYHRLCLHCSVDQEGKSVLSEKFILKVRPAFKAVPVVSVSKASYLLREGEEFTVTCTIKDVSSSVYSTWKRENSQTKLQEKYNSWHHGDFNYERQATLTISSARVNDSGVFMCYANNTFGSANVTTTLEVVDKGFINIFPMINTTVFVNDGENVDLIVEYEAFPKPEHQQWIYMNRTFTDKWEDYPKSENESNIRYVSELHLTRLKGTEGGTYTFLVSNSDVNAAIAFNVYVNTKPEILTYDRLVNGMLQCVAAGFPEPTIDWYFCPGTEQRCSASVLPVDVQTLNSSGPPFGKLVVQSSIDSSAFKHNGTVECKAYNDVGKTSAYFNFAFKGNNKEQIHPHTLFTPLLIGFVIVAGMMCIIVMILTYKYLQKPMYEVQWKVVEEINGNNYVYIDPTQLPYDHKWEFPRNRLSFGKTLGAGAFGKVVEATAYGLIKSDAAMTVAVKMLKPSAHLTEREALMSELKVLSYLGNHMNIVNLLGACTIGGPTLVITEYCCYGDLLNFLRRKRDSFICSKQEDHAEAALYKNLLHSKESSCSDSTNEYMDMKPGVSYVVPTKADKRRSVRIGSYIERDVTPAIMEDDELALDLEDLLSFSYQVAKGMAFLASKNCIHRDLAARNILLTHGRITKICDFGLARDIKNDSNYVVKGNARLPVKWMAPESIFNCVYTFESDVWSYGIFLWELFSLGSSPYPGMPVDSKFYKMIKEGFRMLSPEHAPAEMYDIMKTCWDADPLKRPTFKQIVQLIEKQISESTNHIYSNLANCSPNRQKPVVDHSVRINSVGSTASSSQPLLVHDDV

half-life [1] | clearance [2] | Ki [3] | Ki [4] | Ki [5] | Ki (Aurora kinase A) | Ki [6] | Structure (SMILES) | IC50 (MV4-11)
1.42 h | 25.1 mL/min/kg | < 50 nM |  |  |  |  | CC(=O)N1CCC(c2ccc(Nc3nc(N)n(-c4ccccn4)n3)cc2)C1 (centres undefined) | 1 nM
1.61 h | 63.9 mL/min/kg |  |  |  |  |  | Nc1nc(Nc2ccc(C(=O)NCCN3CCOCC3)cc2)nn1-c1ccccn1 | 0.9 nM
 |  |  | 18 nM | 1200 nM | 2000 nM | > 4000 nM | Nc1nc(Nc2ccccc2Cl)nn1-c1ccccn1 | 
 |  | 12 nM | 15 nM | 420 nM | > 7000 nM | > 4000 nM | COc1ccccc1Nc1nc(N)n(-c2ccccn2)n1 | 
 |  | 9 nM | 2.8 nM | 43 nM | 103 nM | 67 nM | COc1ccc(Nc2nc(N)n(-c3ccccn3)n2)cc1OC | 
 |  | 37 nM | 12 nM | 440 nM | > 3000 nM | 590 nM | Nc1nc(Nc2cc(N3CCOCC3)ccc2F)nn1-c1ccccn1 | 
2.92 h | 16.7 mL/min/kg | 10 nM |  |  |  |  | Nc1nc(Nc2cccc(C(=O)N3CCOCC3)c2)nn1-c1ccccn1 | 
1.33 h | 42.1 mL/min/kg | 240 nM |  |  |  |  | CC(=O)Nc1ccc(Nc2nc(N)n(-c3ccccn3)n2)cc1 | 18 nM
1.03 h | 17.7 mL/min/kg | < 50 nM |  |  |  |  | Nc1nc(Nc2ccc(C(O)CCCN3CCOCC3)cc2)nn1-c1ccccn1 (centres undefined) | 1 nM
2.54 h | 84.4 mL/min/kg |  |  |  |  |  | CN1CCN(c2ccc(Nc3nc(N)n(-c4ccccn4)n3)cc2)CC1 | 2 nM
 |  |  | 15 nM | 36 nM | > 2500 nM | > 4000 nM | N#Cc1ccc(-n2nc(Nc3ccccc3Cl)nc2N)nc1 | 
